Assay results as given in ChEMBL document CHEMBL1122275, “1,3-dipalmitoylglycerol ester of chlorambucil as a lymphotropic, orally administrable antineoplastic agent” (J Med Chem, 1983).
“And” between values parts separate entries of the source, which are not always exact repeats. Equal entries are not always repeated.

How the values were obtained:
[1] = system: Mus musculus; assay: Antitumor activity measured as Body weight change (BWC) between day 1 and 5 at 0.052 […] dose against ip inoculated P388 leukemia in CDF1 mice; format: functional
Outline: (§1)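 Groups of six male CDF1 mice (18-22 g) were inoculated ip on day 0 with 1×10^6 viable P388 ascites cells from DBA/2 passage, suspended in chilled 0.9% saline. Drugs were suspended in 0.3% hydroxypropylcellulose in saline and given ip daily for 4 days starting at 24 h. Survival was followed to day 40. T/C = treated/control MST ×100, with 24 controls. BWC = mean weight change from day 1 to day 5.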

[2] = system: Mus musculus; assay: Antitumor a dose 0.069 […] against ip inoculated P388 leukemia in CDF1 mice; format: functional; outline: as §1
[3] = system: Mus musculus; assay: Antitumor a dose 0.17 […] against po inoculated P388 leukemia in CDF1 mice; format: functional
Outline: (§2)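 Male CDF1 mice (18-22 g; 6 per dose, 24 controls) received 10^6 viable P388 cells sc on day 0. Drugs in 0.3% hydroxypropylcellulose/saline were given ip or orally, daily for 4 days from 24 h and again on day 10. Survival was followed to day 40. T/C = MST ratio ×100. BWC covers day 1 to day 5. Toxicity was judged by NCI norms.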

[4] = system: Mus musculus; assay: Antitumor activity measured as Body weight change (BWC) between day 1 and 5 at 0.069 […] dose against ip inoculated P388 leukemia in CDF1 mice; format: functional; outline: as §1
[5] = system: Mus musculus; assay: Antitumor a dose 0.035 nmol/Kg against ip inoculated P388 leukemia in CDF1 mice; format: functional; outline: as §1
[6] = system: Mus musculus; assay: Antitumor activity measured as Body weight change (BWC) between day 1 and 5 at 0.11 […] dose against po inoculated P388 leukemia in CDF1 mice; format: functional; outline: as §2
[7] = system: Mus musculus; assay: Antitumor activity measured as T/C at 0.069 […] dose against ip inoculated P388 leukemia in CDF1 mice; format: functional; outline: as §1
[8] = system: Mus musculus; assay: Antitumor activity measured as Body weight change (BWC) between day 1 and 5 at 0.17 […] dose against po inoculated P388 leukemia in CDF1 mice; format: functional; outline: as §2
[9] = system: Mus musculus; assay: Antitumor activity measured as T/C at 0.052 […] dose against ip inoculated P388 leukemia in CDF1 mice; format: functional; outline: as §1
[10] = system: Mus musculus; assay: Antitumor activity measured as T/C at 0.035 […] dose against ip inoculated P388 leukemia in CDF1 mice; format: functional; outline: as §1
[11] = system: Mus musculus; assay: Antitumor activity measured as T/C at 0.17 […] dose against po inoculated P388 leukemia in CDF1 mice; format: functional; outline: as §2
[12] = system: Mus musculus; assay: Antitumor activity measured as Body weight change (BWC) between day 1 and 5 at 0.035 […] dose against sc inoculated P388 leukemia in CDF1 mice; format: functional; outline: as §2
[13] = system: Mus musculus; assay: Antitumor activity measured as T/C at 0.11 […] dose against po inoculated P388 leukemia in CDF1 mice; format: functional; outline: as §2
[14] = system: Mus musculus; assay: Antitumor a dose 0.035 nmol/kg against ip inoculated P388 leukemia in CDF1 mice; format: functional; outline: as §1
[15] = system: Mus musculus; assay: Antitumor activity measured as Body weight change (BWC) between day 1 and 5 at 0.035 […] dose against ip inoculated P388 leukemia in CDF1 mice; format: functional; outline: as §1
[16] = system: Mus musculus; assay: Antitumor a dose 0.052 […] against ip inoculated P388 leukemia in CDF1 mice; format: functional; outline: as §1
[17] = system: Mus musculus; assay: Antitumor a dose 0.11 […] against po inoculated P388 leukemia in CDF1 mice; format: functional; outline: as §2
[18] = system: Mus musculus; assay: Antitumor activity measured as T/C at 0.23 […] dose against po inoculated P388 leukemia in CDF1 mice; Toxic; format: functional, organism-based; outline: as §2
[19] = system: Mus musculus; assay: Antitumor activity measured as Body weight change (BWC) between day 1 and 5 at 0.069 […] dose against sc inoculated P388 leukemia in CDF1 mice; format: functional; outline: as §2
[20] = system: Mus musculus; assay: Antitumor a dose 0.23 […] against po inoculated P388 leukemia in CDF1 mice; Toxic; format: toxicity, organism-based; conditions: in vivo; outline: as §2
[21] = system: Mus musculus; assay: Antitumor activity measured as Body weight change (BWC) between day 1 and 5 at 0.052 […] dose against sc inoculated P388 leukemia in CDF1 mice; format: functional; outline: as §2
[22] = system: Mus musculus; assay: Antitumor activity measured as T/C at 0.11 […] dose against po inoculated P388 leukemia in CDF1 mice; Toxic; format: toxicity, organism-based; conditions: in vivo; outline: as §2
[23] = system: Mus musculus; assay: Antitumor a dose 0.066 […] against po inoculated P388 leukemia in CDF1 mice; format: functional; outline: as §2
[24] = system: Mus musculus; assay: Antitumor a dose 0.033 nmol/Kg against ip inoculated P388 leukemia in CDF1 mice; format: functional; outline: as §1
[25] = system: Mus musculus; assay: Antitumor activity measured as T/C at 0.050 […] dose against ip inoculated P388 leukemia in CDF1 mice; format: functional; outline: as §1
[26] = system: Mus musculus; assay: Antitumor activity measured as Body weight change (BWC) between day 1 and 5 at 0.033 […] dose against sc inoculated P388 leukemia in CDF1 mice; format: functional; outline: as §2
[27] = system: Mus musculus; assay: Antitumor activity measured as Body weight change (BWC) between day 1 and 5 at 0.033 […] dose against ip inoculated P388 leukemia in CDF1 mice; format: functional; outline: as §1
[28] = system: Mus musculus; assay: Antitumor activity measured as T/C at 0.16 […] dose against po inoculated P388 leukemia in CDF1 mice; Toxic; format: toxicity, organism-based; conditions: in vivo; outline: as §2
[29] = system: Mus musculus; assay: Antitumor activity measured as T/C at 0.066 […] dose against ip inoculated P388 leukemia in CDF1 mice; format: functional; outline: as §1
[30] = system: Mus musculus; assay: Antitumor activity measured as T/C at 0.066 […] dose against po inoculated P388 leukemia in CDF1 mice; format: functional; outline: as §2
[31] = system: Mus musculus; assay: Antitumor activity measured as T/C at 0.033 […] dose against ip inoculated P388 leukemia in CDF1 mice; format: functional; outline: as §1
[32] = system: Mus musculus; assay: Antitumor a dose 0.050 […] against ip inoculated P388 leukemia in CDF1 mice; format: functional; outline: as §1
[33] = system: Mus musculus; assay: Antitumor activity measured as Body weight change (BWC) between day 1 and 5 at 0.066 […] dose against ip inoculated P388 leukemia in CDF1 mice; format: functional; outline: as §1
[34] = system: Mus musculus; assay: Antitumor a dose 0.066 […] against ip inoculated P388 leukemia in CDF1 mice; Toxic; format: toxicity, organism-based; conditions: in vivo; outline: as §2
[35] = system: Mus musculus; assay: Antitumor activity measured as T/C at 0.066 […] dose against ip inoculated P388 leukemia in CDF1 mice; Toxic; format: toxicity, organism-based; conditions: in vivo; outline: as §2
[36] = system: Mus musculus; assay: Antitumor a dose 0.033 nmol/kg against ip inoculated P388 leukemia in CDF1 mice; format: functional; outline: as §1
[37] = system: Mus musculus; assay: Antitumor activity measured as Body weight change (BWC) between day 1 and 5 at 0.066 […] dose against sc inoculated P388 leukemia in CDF1 mice; format: functional; outline: as §2
[38] = system: Mus musculus; assay: Antitumor activity measured as Body weight change (BWC) between day 1 and 5 at 0.050 […] dose against ip inoculated P388 leukemia in CDF1 mice; format: functional; outline: as §1
[39] = system: Mus musculus; assay: Antitumor a dose 0.066 […] against ip inoculated P388 leukemia in CDF1 mice; format: functional; outline: as §1
[40] = system: Mus musculus; assay: Antitumor a dose 0.11 […] against po inoculated P388 leukemia in CDF1 mice; Toxic; format: toxicity, organism-based; conditions: in vivo; outline: as §2
[41] = system: Mus musculus; assay: Antitumor activity measured as Body weight change (BWC) between day 1 and 5 at 0.050 […] dose against sc inoculated P388 leukemia in CDF1 mice; format: functional; outline: as §2
[42] = system: Mus musculus; assay: Antitumor activity measured as Body weight change (BWC) between day 1 and 5 at 0.066 […] dose against po inoculated P388 leukemia in CDF1 mice; format: functional; outline: as §2
[43] = system: Mus musculus; assay: Antitumor a dose 0.16 […] against po inoculated P388 leukemia in CDF1 mice; Toxic; format: toxicity, organism-based; conditions: in vivo; outline: as §2

CCCCCCCCCCCCCCCC(=O)OCC(COC(=O)CCCCCCCCCCCCCCC)OC(=O)CCCc1ccc(N(CCCl)CCCl)cc1
BWC [1]: -2 g | MST [2]: 26.5 days and 23.5 days | MST [3]: 34 days | BWC [4]: -2.6 g | MST [5]: 20.5 days | BWC [6]: -3.5 g | T/C [7]: 265% and 162% | BWC [8]: -3.9 g | T/C [9]: 220% and 148% | T/C [10]: 170% and 141% | T/C [11]: 234% | BWC [12]: -2.35 g | T/C [13]: 168% | MST [14]: 17 days | BWC [15]: -1.6 g | MST [16]: 22 days and 21.5 days | MST [17]: 24.5 days | T/C [18]: Toxic | BWC [19]: -3.95 g | MST [20]: Toxic | BWC [21]: -2.55 g

O=C(O)CCCc1ccc(N(CCCl)CCCl)cc1 [CHLORAMBUCIL]
T/C [22]: Toxic | MST [23]: 22.5 days | MST [24]: 19.5 days | T/C [25]: 195% and 148% | BWC [26]: -2.55 g | BWC [27]: -2.2 g | T/C [28]: Toxic | T/C [29]: 230% | T/C [30]: 155% | T/C [31]: 169% and 134% | MST [32]: 19.5 days and 21.5 days | BWC [33]: -3.4 g | MST [34]: Toxic | T/C [35]: Toxic | MST [36]: 16.9 days | BWC [37]: -3.95 g | BWC [38]: -2.9 g | MST [39]: 23 days | MST [40]: Toxic | BWC [41]: -2.95 g | BWC [42]: -4.15 g | MST [43]: Toxic
